Active and inactive are the calls of the source.
How the values were obtained:
[1] = Growth inhibition of human NCI60 cells at 10 uM after 48 hrs by SRB assay; assay type: functional; settings: NCI60, 48 h, read-out: GI
Procedure, shortened: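 Tested in the NCI60 single-dose screen at 10 μM. The value is the mean percent inhibition of cell growth across the panel.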

[2] = tested on: Paracentrotus lividus; assay: Antiproliferative activity against sea urchin embryo assessed as cleavage alteration compound treated at 45 to 55 mins prior to first mitotic cycle completion and measured at 2.5 to 5.5 hrs post fertilization; assay type: functional
Procedure, shortened: (§1)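 Fertilized eggs were treated 8−20 min after fertilization. The embryos were held at room temperature in filtered seawater as a monolayer of up to 2000 embryos/mL. Compounds were given as 2-fold decreasing concentrations from a 10 mM DMSO stock diluted 10-fold in 95% EtOH, with DMSO ≤0.05% and EtOH ≤1%. Embryos were scored by light microscopy. The value is the effective threshold concentration, measured in duplicate.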

[3] = tested on: Paracentrotus lividus; assay: Antiproliferative activity against sea urchin embryo assessed as cleavage arrest compound treated at 45 to 55 mins prior to first mitotic cycle completion and measured at 2.5 to 5.5 hrs post fertilization; assay type: functional; procedure, shortened: as §1
[4] = tested on: Paracentrotus lividus; assay: Microtubule destabilizing activity in sea urchin embryo assessed as embryo spinning compound treated just after hatching at 8 to 10 hrs post fertilization and measured after 15 mins to 20 hrs of treatment
[5] = tested on: HL-60(TB); assay: Growth inhibition of human HL-60(TB) cells after 48 hrs by SRB assay; assay type: functional; settings: HL-60, 48 h
Procedure, shortened: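 Tested in the NCI60 anticancer drug screen. HL-60(TB) is one of the leukemia lines in the panel. Value reported as GI50, the concentration needed for 50% inhibition of cell growth.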

[6] = tested on: NCI/ADR-RES; assay: Growth inhibition of human NCI/ADR-RES cells after 48 hrs by SRB assay; assay type: functional, cell-based
Procedure, shortened: (§2)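 Tested in the NCI60 anticancer drug screen. GI50 is the concentration giving 50% cell growth inhibition. For the panel-wide line, the value is the mean GI50 across the panel.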

[7] = tested on: OVCAR-8; assay: Growth inhibition of human OVCAR8 cells after 48 hrs by SRB assay; assay type: functional, cell-based; procedure, shortened: as §2
[8] = tested on: K562; assay: Growth inhibition of human K562 cells after 48 hrs by SRB assay; assay type: functional; settings: K562, 48 h; procedure, shortened: as §2
[9] = Growth inhibition of human NCI60 cells after 48 hrs by SRB assay; assay type: functional; settings: NCI60, 48 h; procedure, shortened: as §2
[10] = tested on: SR; assay: Growth inhibition of human SR cells after 48 hrs by SRB assay; assay type: functional; procedure, shortened: as §2
[11] = tested on: OVCAR-3; assay: Growth inhibition of human OVCAR3 cells after 48 hrs by SRB assay; assay type: functional; settings: OVCAR-3, 48 h; procedure, shortened: as §2
[12] = tested on: SW-620; assay: Growth inhibition of human SW620 cells after 48 hrs by SRB assay; assay type: functional; settings: SW-620, 48 h; procedure, shortened: as §2
[13] = tested on: KM12; assay: Growth inhibition of human KM12 cells after 48 hrs by SRB assay; assay type: functional; settings: KM12, 48 h; procedure, shortened: as §2
[14] = tested on: MDA-MB-435; assay: Growth inhibition of human MDA-MB-435 cells after 48 hrs by SRB assay; assay type: functional; settings: MDA-MB-435, 48 h; procedure, shortened: as §2
[15] = tested on: NCI-H522; assay: Growth inhibition of human NCI-H522 cells after 48 hrs by SRB assay; assay type: functional; settings: NCI-H522, 48 h; procedure, shortened: as §2

COc1ccc(-c2c(N)n[nH]c2-c2cc3c(c(OC)c2OC)OCO3)cc1
inhibition of growth at 10 µM [1]: 3.38%
EC [2]: >4 µM
EC [3]: >4 µM
EC [4]: >4 µM

COc1ccc(-c2c(N)n[nH]c2-c2cc(OC)c3c(c2OC)OCO3)cc1
EC [2]: 4 µM
EC [3]: >4 µM
EC [4]: >4 µM

COc1ccc(-c2[nH]nc(N)c2-c2cc3c(c(OC)c2OC)OCO3)cc1
EC [2]: >4 µM
EC [3]: >4 µM
EC [4]: >4 µM

COc1ccc(-c2c(N)n[nH]c2-c2cc(OC)c3c(c2)OCO3)cc1
inhibition of growth at 10 µM [1]: 18.1%
EC [2]: 1 µM
EC [3]: >4 µM
EC [4]: >5 µM

COc1ccc(-c2c(N)n[nH]c2-c2cc(OC)c3c(c2)OCCO3)cc1
inhibition of growth at 10 µM [1]: 32%
EC [2]: 1 µM
EC [3]: >4 µM
EC [4]: >5 µM

COc1ccc(-c2c(N)n[nH]c2-c2cc(OC)c(OC)c(OC)c2)cc1
GI50 [5]: < 0.1 µM
growth inhibition (GI) [6]: Active
inhibition of growth at 10 µM [1]: 75.8%
EC [2]: 0.1 µM
EC [3]: 1 µM
EC [4]: >10 µM
growth inhibition (GI) [7]: Active
GI50 [8]: < 0.1 µM
GI50 [9]: 0.302 µM
GI50 [10]: < 0.1 µM
GI50 [11]: < 0.1 µM
GI50 [12]: < 0.1 µM
GI50 [13]: < 0.1 µM

COc1ccc(-c2[nH]nc(N)c2-c2cc(OC)c3c(c2OC)OCO3)cc1
EC [2]: >4 µM
EC [3]: >4 µM
EC [4]: >4 µM

COc1ccc(-c2[nH]nc(N)c2-c2cc(OC)c(OC)c(OC)c2)cc1
GI50 [14]: < 0.01 µM
growth inhibition (GI) [6]: Active
inhibition of growth at 10 µM [1]: 89.2%
EC [2]: 0.01 µM
EC [3]: 0.05 µM
EC [4]: 1 µM
growth inhibition (GI) [7]: Active
GI50 [9]: 0.046 µM
GI50 [15]: < 0.01 µM

COc1ccc(-c2[nH]nc(N)c2-c2cc(OC)c3c(c2)OCO3)cc1
growth inhibition (GI) [6]: Active
inhibition of growth at 10 µM [1]: 46%
EC [2]: 0.2 µM
EC [3]: >4 µM
EC [4]: >10 µM
growth inhibition (GI) [7]: Active
GI50 [9]: 4.37 µM
